Source: ChEMBL document CHEMBL3779766, “Synthesis and biological evaluation of quinoline analogues of flavones as potential anticancer agents and tubulin polymerization inhibitors” (Eur J Med Chem, 2016)
Active and inactive are the calls of the source. The calls are words filed in the database; no cut-off is given here.

What was measured:
A2780 [1] = assay: Cell cycle arrest in cisplatin resistant human A2780 cells assessed as accumulation at G2/M phase at 50 uM after 24 hrs by propidium iodide staining based flow cytometry (reference value: 19.63%); format: functional
[2] = Cell cycle arrest in human MCF7/MX cells assessed as accumulation at G2/M phase at 50 uM after 72 hrs by propidium iodide staining based flow cytometry (reference value: 5.68%); format: functional
A2780 [3] = assay: Antiproliferative activity against cisplatin resistant human A2780 cells assessed as cell viability after 48 hrs by MTT assay; format: functional, cell-based; details: A2780, 48 h
Procedure, shortened: (§1)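 Cancer cells were seeded at 5×10³ per well in RPMI complete medium. The next day the medium was replaced with a range of test concentrations, with a no-drug RPMI control. Plates ran 48 h at 37 °C, then MTT (4 mg/mL solution) was added for 3 h. Formazan was dissolved in DMSO and absorbance read at 540 nm. Triplicate determinations.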

A2780 [4] = assay: Cell cycle arrest in human A2780 cells assessed as accumulation at G2/M phase at 50 uM after 24 hrs by propidium iodide staining based flow cytometry (reference value: 12.71%); format: functional
MCF7 [5] = assay: Induction of apoptosis in human MCF7 cells assessed as accumulation at sub G1 phase at 50 uM after 72 hrs by propidium iodide staining based flow cytometry; format: functional, cell-based
Procedure, shortened: (§2)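 2.5×10⁵ cells were seeded in 6-well plates for 24 h, then treated for 72 h alongside a vehicle control (0.05% DMSO). Cells were ethanol-fixed (70%), then incubated 0.5 h at 37 °C with RNase A (1 mg/mL) plus propidium iodide. Flow cytometry (FL2) gave the percentage of cells in the sub-G1 region as the apoptotic fraction.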

MCF7/MX = assay: Induction of apoptosis in human MCF7/MX cells assessed as accumulation at sub G1 phase at 50 uM after 72 hrs by propidium iodide staining based flow cytometry; format: functional, cell-based; procedure, shortened: as §2
A2780 [6] = assay: Induction of apoptosis in human A2780 cells assessed as accumulation at sub G1 phase at 50 uM after 72 hrs by propidium iodide staining based flow cytometry; format: functional, cell-based; procedure, shortened: as §2
Tubulin (Sus scrofa) [7] = target: T1, Tubulin (Sus scrofa) (UniProt P02554+P02550); assay: Inhibition of porcine brain tubulin polymerization at 50 uM measured for 1 hr by fluorescence assay
Procedure, shortened: (§3)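 Polymerization was tracked by a fluorescent reporter incorporating into microtubules (ex 360/em 420 nm) every 1 min for 1 h. Controls were paclitaxel 3 µM (stabilizer) and CA-4 10 µM (destabilizer).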

MCF7 [8] = assay: Cell cycle arrest in human MCF7 cells assessed as accumulation at G2/M phase at 50 uM after 72 hrs by propidium iodide staining based flow cytometry (reference value: 6.18%); format: functional
MCF7 [9] = assay: Antiproliferative activity against human MCF7 cells assessed as cell viability after 48 hrs by MTT assay; format: functional, cell-based; details: MCF7, 48 h; procedure, shortened: as §1
[10] = Antiproliferative activity against human MCF7/MX cells assessed as cell viability after 48 hrs by MTT assay; format: functional, cell-based; procedure, shortened: as §1
A2780 [11] = assay: Induction of apoptosis in cisplatin resistant human A2780 cells assessed as accumulation at sub G1 phase at 50 uM after 72 hrs by propidium iodide staining based flow cytometry; format: functional, cell-based; procedure, shortened: as §2
A2780 [12] = assay: Antiproliferative activity against human A2780 cells assessed as cell viability after 48 hrs by MTT assay; format: functional, cell-based; details: A2780, 48 h; procedure, shortened: as §1
Tubulin (Sus scrofa) [13] = target: T1, Tubulin (Sus scrofa); assay: Inhibition of porcine brain tubulin polymerization at 100 uM measured for 1 hr by fluorescence assay; procedure, shortened: as §3
MCF7 [14] = assay: Cell cycle arrest in human MCF7 cells assessed as accumulation at G2/M phase at 100 uM after 72 hrs by propidium iodide staining based flow cytometry (reference value: 6.18%); format: functional
A2780 [15] = assay: Cell cycle arrest in human A2780 cells assessed as accumulation at G2/M phase at 100 uM after 24 hrs by propidium iodide staining based flow cytometry (reference value: 12.71%); format: functional
A2780 [16] = assay: Cell cycle arrest in cisplatin resistant human A2780 cells assessed as accumulation at G2/M phase at 100 uM after 24 hrs by propidium iodide staining based flow cytometry (reference value: 19.63%); format: functional
[17] = Cell cycle arrest in human MCF7/MX cells assessed as accumulation at G2/M phase at 100 uM after 72 hrs by propidium iodide staining based flow cytometry (reference value: 5.68%); format: functional
[18] = Cell cycle arrest in human MCF7/MX cells assessed as accumulation at G2/M phase at 3 uM after 72 hrs by propidium iodide staining based flow cytometry (reference value: 5.68%); format: functional
MCF7 [19] = assay: Cell cycle arrest in human MCF7 cells assessed as accumulation at G2/M phase at 3 uM after 72 hrs by propidium iodide staining based flow cytometry (reference value: 6.18%); format: functional
A2780 [20] = assay: Cell cycle arrest in human A2780 cells assessed as accumulation at G2/M phase at 3 uM after 24 hrs by propidium iodide staining based flow cytometry (reference value: 12.71%); format: functional
A2780 [21] = assay: Cell cycle arrest in cisplatin resistant human A2780 cells assessed as accumulation at G2/M phase at 3 uM after 24 hrs by propidium iodide staining based flow cytometry (reference value: 19.63%); format: functional
Tubulin (Sus scrofa) [22] = target: T1, Tubulin (Sus scrofa); details: 10 uM

T1 sequence (P02550 whole entry, looked up): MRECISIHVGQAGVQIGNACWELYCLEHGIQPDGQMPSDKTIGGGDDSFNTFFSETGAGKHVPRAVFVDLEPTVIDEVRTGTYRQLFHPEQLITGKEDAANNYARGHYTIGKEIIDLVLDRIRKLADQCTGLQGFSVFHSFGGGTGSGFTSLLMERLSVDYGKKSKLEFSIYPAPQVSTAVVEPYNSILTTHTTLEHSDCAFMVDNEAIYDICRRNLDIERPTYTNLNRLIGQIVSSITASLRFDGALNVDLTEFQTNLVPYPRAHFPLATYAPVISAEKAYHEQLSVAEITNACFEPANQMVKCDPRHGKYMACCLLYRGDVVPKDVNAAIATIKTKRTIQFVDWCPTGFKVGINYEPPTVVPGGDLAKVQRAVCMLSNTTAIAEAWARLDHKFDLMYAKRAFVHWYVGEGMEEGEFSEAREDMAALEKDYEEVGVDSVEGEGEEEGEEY
T1 sequence (P02554 whole entry, looked up): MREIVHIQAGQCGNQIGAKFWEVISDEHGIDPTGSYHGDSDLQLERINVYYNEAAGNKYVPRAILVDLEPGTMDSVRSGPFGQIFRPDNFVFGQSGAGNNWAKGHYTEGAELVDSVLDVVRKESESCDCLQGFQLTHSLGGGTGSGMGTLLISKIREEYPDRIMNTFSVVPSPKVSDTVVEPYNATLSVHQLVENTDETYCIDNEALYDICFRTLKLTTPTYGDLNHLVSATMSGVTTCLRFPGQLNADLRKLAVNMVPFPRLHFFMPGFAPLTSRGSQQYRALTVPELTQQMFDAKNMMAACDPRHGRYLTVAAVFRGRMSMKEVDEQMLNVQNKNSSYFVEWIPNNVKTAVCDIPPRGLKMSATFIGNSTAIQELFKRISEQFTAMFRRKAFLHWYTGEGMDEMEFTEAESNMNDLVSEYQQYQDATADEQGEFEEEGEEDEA

Structure (SMILES) | IC50 (A2780 [3]) [µM] | IC50 (MCF7 [9]) [µM] | IC50 [10] [µM] | IC50 (A2780 [12]) [µM] | further results
COc1cc(-c2cc(CO)c3c(OC)c(OC)c(OC)cc3n2)cc(OC)c1OC | 8.15 | 16.3 | 14.1 | 11.4 | Activity (A2780 [1]): 62.31%; Activity [2]: 44.8%; Activity (A2780 [4]): 79.59%; Activity (MCF7 [5]): Active; Activity (MCF7/MX): Active; Activity (A2780 [6]): Active; inhibition (Tubulin (Sus scrofa) [7]): Active; Activity (MCF7 [8]): 79.59%; Activity (A2780 [11]): Active
COc1cc2nc(-c3cccc(O)c3)cc(C(=O)O)c2c(OC)c1OC | > 100 | > 100 | > 100 | > 100 | –
COc1cc2nc(-c3ccc(O)cc3)cc(C(=O)O)c2c(OC)c1OC | > 100 | > 100 | > 100 | > 100 | –
COc1cc(-c2cc(C(=O)O)c3c(OC)c(OC)c(OC)cc3n2)ccc1O | > 100 | > 100 | > 100 | > 100 | inhibition (Tubulin (Sus scrofa) [13]): Active
COc1cc2nc(-c3ccc(O)cc3O)cc(C(=O)O)c2c(OC)c1OC | > 100 | > 100 | > 100 | > 100 | inhibition (Tubulin (Sus scrofa) [13]): Active
COc1ccc(-c2cc(CO)c3c(OC)c(OC)c(OC)cc3n2)cc1OC | 23.1 | 60.7 | 37.1 | 7.98 | inhibition (Tubulin (Sus scrofa) [7]): Active
COc1ccc(-c2cc(C(=O)O)c3c(OC)c(OC)c(OC)cc3n2)cc1O | > 100 | 56.3 | 98.5 | 38.7 | Activity (MCF7 [14]): 8%; Activity (A2780 [15]): 62.15%; Activity (A2780 [16]): 43.12%; inhibition (Tubulin (Sus scrofa) [13]): inactive; Activity [17]: 3.74%
COc1ccc(-c2cc(C(=O)O)c3c(OC)c(OC)c(OC)cc3n2)cc1OC | > 100 | > 100 | > 100 | > 100 | –
COc1cc(-c2cc(CO)c3c(OC)c(OC)c(OC)cc3n2)ccc1O | 52.2 | 49.7 | 53.9 | 9.19 | –
COc1ccc(/C=C\c2cc(OC)c(OC)c(OC)c2)cc1O [COMBRETASTATIN A4] | 2.95 | 1.23 | 2.97 | 2.84 | Activity [18]: 43.2%; Activity (MCF7 [19]): 80.09%; Activity (A2780 [20]): 78.38%; Activity (A2780 [21]): 25.41%; inhibition (Tubulin (Sus scrofa) [22]): Active
COc1ccc(-c2cc(CO)c3c(OC)c(OC)c(OC)cc3n2)cc1O | 43.3 | 59.5 | 21.5 | 29.6 | inhibition (Tubulin (Sus scrofa) [7]): Active
COc1ccc(-c2cc(CO)c3c(OC)c(OC)c(OC)cc3n2)cc1 | 28.4 | 16.4 | 39.8 | 8.04 | inhibition (Tubulin (Sus scrofa) [7]): Active
COc1ccc(-c2cc(C(=O)O)c3c(OC)c(OC)c(OC)cc3n2)cc1 | > 100 | > 100 | > 100 | > 100 | inhibition (Tubulin (Sus scrofa) [13]): Active
COc1cc(-c2cc(C(=O)O)c3c(OC)c(OC)c(OC)cc3n2)cc(OC)c1OC | > 100 | > 100 | > 100 | > 100 | –
